The record followed here is ChEMBL document CHEMBL3576817, “Synthesis and Evaluation of Conjugates of Novel TLR7 Inert Ligands as Self-Adjuvanting Immunopotentiators” (2015).

Test [1] is filed under the species Mus musculus. The test can be described thus: Immunostimulatory activity in BALB/c mouse splenocytes assessed as induction of IL-12 production at 10 uM after 24 hrs by ELISA relative to GD2. Format: functional, Splenocyte. The method, boiled down: (§1)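 Mouse splenocytes were seeded at 1 × 10^6/mL and incubated 24 h with serial dilutions of free ligand or conjugates. Antigen and conjugate concentrations were scaled for conjugation ratio: one-sixth for BSA, one-fifth for OVA and MSA, equal for MG7, one-quarter for thymosin. Supernatant IFN-γ and IL-12 were measured by ELISA and expressed as conjugated/free ligand ratios. Data are triplicates from one of three experiments.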
(In general: In an ELISA, binding on a coated surface is turned into a signal by an enzyme label.)

Test [2] is filed under the species Mus musculus. Put plainly: Immunostimulatory activity in BALB/c mouse splenocytes assessed as induction of IFN-gamma production at 10 uM after 24 hrs by ELISA relative to GD2. Format: functional, Splenocyte. The method, boiled down: as §1
The subject of test [3] is Mus musculus. Put plainly: Immunostimulatory activity in C57BL/6 mouse assessed as increase in IFN-gamma level in serum at 0.18 umol, iv after 2 to 48 hrs by luminex bead microassay relative to control. In kind it is functional, organism-based. The method, boiled down: (§2)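 C57BL/6 mice (n = 5 per group) received 0.18 μmol intravenously. Serum was collected at set times after injection, and IFN-γ and IL-12 were measured by Luminex assay against saline-treated controls. Data are mean ± SEM of two independent experiments.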

For test [4], the system named is Mus musculus. The test can be described thus: Immunostimulatory activity in C57BL/6 mouse assessed as increase in IFN-gamma level in serum at 0.18 umol, iv at 2 hrs by luminex bead microassay relative to control. In kind it is functional, organism-based. The method, boiled down:
as §2

Test [5] has as its system Mus musculus. The test can be described thus: Immunostimulatory activity in C57BL/6 mouse assessed as increase in IFN-gamma level in serum at 0.18 umol, iv after 2 to 6 hrs by luminex bead microassay in presence of MG7 relative to control. Format: functional, organism-based. The method, boiled down: as §2
The species entered for test [6] is Mus musculus. The test can be described thus: Immunostimulatory activity in BALB/c mouse splenocytes assessed as induction of IL-12 production at 10 uM after 24 hrs by ELISA in presence of thymosin relative to GD2. In kind it is functional, Splenocyte. The method, boiled down: as §1
Test [7] deals with T1, Toll-like receptor 7 (Mus musculus) (UniProt P58681).
T1 sequence (whole entry): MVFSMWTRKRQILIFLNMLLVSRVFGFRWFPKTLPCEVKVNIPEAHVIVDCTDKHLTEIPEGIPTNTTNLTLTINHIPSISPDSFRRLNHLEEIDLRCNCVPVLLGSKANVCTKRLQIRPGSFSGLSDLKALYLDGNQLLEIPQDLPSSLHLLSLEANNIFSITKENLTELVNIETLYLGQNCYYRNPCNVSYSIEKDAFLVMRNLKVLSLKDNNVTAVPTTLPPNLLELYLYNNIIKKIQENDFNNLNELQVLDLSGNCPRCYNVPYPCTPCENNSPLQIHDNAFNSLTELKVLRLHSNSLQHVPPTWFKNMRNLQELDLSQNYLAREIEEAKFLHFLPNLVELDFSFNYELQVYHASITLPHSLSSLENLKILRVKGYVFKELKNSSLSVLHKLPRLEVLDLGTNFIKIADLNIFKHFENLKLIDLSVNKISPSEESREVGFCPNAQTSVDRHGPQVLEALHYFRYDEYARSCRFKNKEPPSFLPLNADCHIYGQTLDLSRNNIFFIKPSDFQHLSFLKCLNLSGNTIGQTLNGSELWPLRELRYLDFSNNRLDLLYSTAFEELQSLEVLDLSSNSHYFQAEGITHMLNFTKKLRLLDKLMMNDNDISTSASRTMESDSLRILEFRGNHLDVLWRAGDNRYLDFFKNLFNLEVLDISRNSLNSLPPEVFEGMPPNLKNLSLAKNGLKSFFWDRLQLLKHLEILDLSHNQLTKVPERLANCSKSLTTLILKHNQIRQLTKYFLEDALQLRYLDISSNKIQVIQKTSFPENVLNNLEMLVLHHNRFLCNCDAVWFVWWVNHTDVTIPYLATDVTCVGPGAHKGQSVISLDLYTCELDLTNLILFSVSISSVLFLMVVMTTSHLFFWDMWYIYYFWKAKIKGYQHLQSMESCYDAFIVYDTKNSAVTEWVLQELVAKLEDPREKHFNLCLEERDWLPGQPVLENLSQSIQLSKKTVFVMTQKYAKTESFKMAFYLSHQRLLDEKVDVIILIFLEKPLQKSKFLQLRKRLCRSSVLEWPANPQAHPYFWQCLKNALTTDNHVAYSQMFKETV
The test can be described thus: Agonist activity at TLR7 in mouse BMDM assessed as increase in IL-12 production at 2 uM after 24 hrs by ELISA in presence of thymosin. Put shortly:
(§3)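 BMDM from wild-type or TLR7−/− mice were seeded at 1 × 10^6/mL. They were incubated 24 h with 2 μM antigen conjugates, with the free ligand at 10 μM. IL-12 in culture supernatants was measured by ELISA. Data are mean ± SEM of triplicates from one of three independent experiments. Only material with endotoxin <5 EU/mg was used.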

For test [8], the species on record is Mus musculus. The test can be described thus: Immunostimulatory activity in BALB/c mouse splenocytes assessed as induction of IL-12 production at 10 uM after 24 hrs by ELISA in presence of BSA relative to GD2. Format: functional, Splenocyte. Put shortly: as §1
Test [9] relates to Mus musculus. Put plainly: Immunostimulatory activity in C57BL/6 mouse assessed as increase in IgG1 level in serum at 0.83 nmol, sc administered every 7 days measured up to 30 days by ELISA in presence of BSA. In kind it is functional, organism-based. The method, boiled down:
(§4)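 Mice were immunized with antigen, free ligand or conjugate, and serum was collected every 7 days from day 0 to day 30. BSA- or OVA-specific IgG1 and IgG2a were measured by ELISA. Data are mean ± SEM of triplicate from one of three independent experiments.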

The target of test [10] is T1, Toll-like receptor 7 (Mus musculus). The test can be described thus: Agonist activity at TLR7 in mouse BMDM assessed as increase in IL-12 production at 2 uM after 24 hrs by ELISA in presence of BSA. The method, boiled down:
as §3

For test [11], the species on record is Mus musculus. Put plainly: Immunostimulatory activity in BALB/c mouse splenocytes assessed as induction of IL-12 production at 10 uM after 24 hrs by ELISA in presence of MG7 relative to GD2. In kind it is functional, Splenocyte. Put shortly:
as §1

The species entered for test [12] is Mus musculus. The test can be described thus: Immunostimulatory activity in BALB/c mouse splenocytes assessed as induction of IL-12 production at 10 uM after 24 hrs by ELISA in presence of MSA relative to GD2. Format: functional, Splenocyte. The method, boiled down:
as §1

Test [13] relates to Mus musculus. Put plainly: Immunostimulatory activity in C57BL/6 mouse assessed as increase in IFN-gamma level in serum at 0.18 umol, iv after 2 to 6 hrs by luminex bead microassay in presence of BSA relative to control. Format: functional, organism-based. Put shortly:
as §2

The species named for test [14] is Mus musculus. Put plainly: Immunostimulatory activity in BALB/c mouse splenocytes assessed as induction of IFN-gamma production at 10 uM after 24 hrs by ELISA in presence of MG7 relative to GD2. Format: functional, Splenocyte. Put shortly:
as §1

Test [15] relates to Mus musculus. Put plainly: Immunostimulatory activity in C57BL/6 mouse assessed as increase in IgG1 level in serum at 5 nmol, sc administered every 7 days measured up to 30 days by ELISA. In kind it is functional, organism-based. The method, boiled down:
as §4

Test [16] concerns Mus musculus. Put plainly: Immunostimulatory activity in C57BL/6 mouse assessed as increase in IgG2a level in serum at 0.83 nmol, sc administered every 7 days measured up to 30 days by ELISA in presence of BSA. In kind it is functional, organism-based. The method, boiled down:
as §4

The species named for test [17] is Mus musculus. Put plainly: Immunostimulatory activity in BALB/c mouse splenocytes assessed as induction of IFN-gamma production at 10 uM after 24 hrs by ELISA in presence of BSA relative to GD2. Format: functional, Splenocyte. The method, boiled down: as §1
The subject of test [18] is Mus musculus. The test can be described thus: Immunostimulatory activity in C57BL/6 mouse assessed as increase in IgG2a level in serum at 5 nmol, sc administered every 7 days measured up to 30 days by ELISA. In kind it is functional, organism-based. The method, boiled down:
as §4

The species named for test [19] is Mus musculus. Put plainly: Immunostimulatory activity in BALB/c mouse splenocytes assessed as induction of IFN-gamma production at 10 uM after 24 hrs by ELISA in presence of OVA relative to GD2. Format: functional, Splenocyte. The method, boiled down:
as §1

Test [20] deals with Mus musculus. Put plainly: Immunostimulatory activity in C57BL/6 mouse assessed as increase in IgG2a level in serum at 1 nmol, sc administered every 7 days measured up to 30 days by ELISA in presence of OVA. In kind it is functional, organism-based. Put shortly:
as §4

The target in test [21] is T1, Toll-like receptor 7 (Mus musculus). The test can be described thus: Agonist activity at TLR7 in mouse BMDM assessed as increase in IL-12 production at 2 uM after 24 hrs by ELISA in presence of MSA. The method, boiled down: as §3
For test [22] the target is unchanged. Put plainly: Agonist activity at TLR7 in mouse BMDM assessed as increase in IL-12 production at 2 uM after 24 hrs by ELISA in presence of MG7. The method, boiled down: as §3
For test [23], the system named is Mus musculus. The test can be described thus: Immunostimulatory activity in C57BL/6 mouse assessed as increase in IFN-gamma level in serum at 0.18 umol, iv after 2 to 6 hrs by luminex bead microassay in presence of OVA relative to control. In kind it is functional, organism-based. The method, boiled down: as §2
Test [24] deals with Mus musculus. The test can be described thus: Immunostimulatory activity in C57BL/6 mouse assessed as increase in IFN-gamma level in serum at 0.18 umol, iv after 2 to 6 hrs by luminex bead microassay in presence of thymosin relative to control. Format: functional, organism-based. The method, boiled down: as §2
Test [25] concerns Mus musculus. Put plainly: Immunostimulatory activity in C57BL/6 mouse assessed as increase in IFN-gamma level in serum at 0.18 umol, iv after 2 to 6 hrs by luminex bead microassay in presence of MSA relative to control. Format: functional, organism-based. Put shortly: as §2
Test [26] has as its target T1, Toll-like receptor 7 (Mus musculus). Put plainly: Agonist activity at TLR7 in mouse BMDM assessed as increase in IL-12 production at 2 uM after 24 hrs by ELISA in presence of OVA. Put shortly:
as §3

The species entered for test [27] is Mus musculus. Put plainly: Immunostimulatory activity in BALB/c mouse splenocytes assessed as induction of IL-12 production at 10 uM after 24 hrs by ELISA in presence of OVA relative to GD2. In kind it is functional, Splenocyte. Put shortly: as §1
The species entered for test [28] is Mus musculus. The test can be described thus: Immunostimulatory activity in BALB/c mouse splenocytes assessed as induction of IFN-gamma production at 10 uM after 24 hrs by ELISA in presence of thymosin relative to GD2. In kind it is functional, Splenocyte. Put shortly: as §1
The species entered for test [29] is Mus musculus. The test can be described thus: Immunostimulatory activity in BALB/c mouse splenocytes assessed as induction of IFN-gamma production at 10 uM after 24 hrs by ELISA in presence of MSA relative to GD2. Format: functional, Splenocyte. Put shortly: as §1
For test [30], the system named is Mus musculus. Put plainly: Immunostimulatory activity in C57BL/6 mouse assessed as increase in IgG1 level in serum at 1 nmol, sc administered every 7 days measured up to 30 days by ELISA in presence of OVA. Format: functional, organism-based. Put shortly: as §4

Calls of active or inactive are those of the source. The calls are words filed in the database; no cut-off is given here.

For `COCCOc1nc(N)c2nc(O)n(Cc3ccc(C=O)cc3)c2n1`, the entries for the “fold change (FC)” value in the test listed under Mus musculus [1] and in the test listed under Mus musculus [2] were 61 and 524, respectively. Besides, the result in the test with Mus musculus [3] was inactive. For the same compound, the outcome with Mus musculus [4] was Active.
As to `COCCOc1nc(N)c2nc(O)n(CCCC(=O)O)c2n1`, the outcome (with Mus musculus [5]; in test [7]; in the test on Mus musculus [9]; in test [10]; with Mus musculus [13]; in the test on Mus musculus [16]) was Active. The outcome (in the test on Mus musculus [20]; in [21]; in [22]; in the test with Mus musculus [23]; in the test with Mus musculus [24]; in the test with Mus musculus [25]) was Active. Besides, the result (in test [26]; in the test on Mus musculus [30]) was Active. The “fold change (FC)” value in the test listed under Mus musculus [6] was found to be 409; in the test listed under Mus musculus [8], 16; in the test listed under Mus musculus [11], 52; in the test listed under Mus musculus [12], 42; in the test listed under Mus musculus [14], 550; in the test filed under Mus musculus [17], 488. The “fold change (FC)” value in the test filed under Mus musculus [19] amounted to 73; in the test filed under Mus musculus [27], 175; in the test filed under Mus musculus [28] it was 1511; in the test listed under Mus musculus [29] it was 575. The outcome in the test with Mus musculus [15], in the test with Mus musculus [18] and in the test on Mus musculus [3] was inactive.
